In PMC3943421 (Biochemistry, 2012):
Like-named read-outs stand apart in the source and are kept apart here. Square brackets hold non-standard residues; d marks the D form. Peptide text beside a SMILES is read from it. pY = N[C@@H](Cc1ccc(OP(=O)(O)O)cc1)C(=O)O

Legend:
[1] = molecular target: FPRck-inhibited thrombin (anion-binding exosite II) (Homo sapiens, UniProt P00734); experiment: Surface plasmon resonance; conditions: SPR; for measurable binding to thrombin (in words): HBS-EP+, 25°C (Figure 3)
In short: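 Biotinylated peptides captured on streptavidin chips at 150 RU after three 60 s 1 M NaCl/50 mM NaOH conditioning pulses, with blank reference cells. HBS-EP+ (10 mM HEPES pH 7.4, 150 mM NaCl, 0.05% P20, 3 mM EDTA), 25°C. Serial thrombin injections for 20 s at 50 μl/min, 30 s dissociation, no regeneration. Buffer-only and reference signals subtracted. Equilibrium 1:1 Langmuir Kd from three replicates with fresh dilutions.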

[2] = molecular target: wild-type γ′ peptide (fibrinogen γ′ chain 410-427, both tyrosines phosphorylated); experiment: SPR
[3] = molecular target: wild-type γ′ peptide (fibrinogen γ′ chain 410-427, both tyrosines phosphorylated); experiment: SPR; remark: listed apart in the source
[4] = molecular target: wild-type γ′ peptide (fibrinogen γ′ chain 410-427, both tyrosines phosphorylated); experiment: SPR; remark: listed apart in the source
[5] = molecular target: wild-type γ′ peptide (fibrinogen γ′ chain 410-427, both tyrosines phosphorylated); experiment: SPR; remark: listed apart in the source
[6] = molecular target: γ′ analog peptide #12 (amino terminal three charges substituted); experiment: SPR
[7] = molecular target: γ′ analog peptide #13 (carboxyl terminal three charges substituted); experiment: SPR
γ′ analog peptide #1 = experiment: SPR
γ′ analog peptide #2 = experiment: SPR
γ′ analog peptide #3 = experiment: SPR
[8] = molecular target: γ′ analog peptide #4 (pTyr418Tyr); experiment: SPR
[9] = molecular target: γ′ analog peptide #5 (Asp419Asn); experiment: SPR
[10] = molecular target: γ′ analog peptide #6 (pTyr422Tyr); experiment: SPR
γ′ analog peptide #7 = experiment: SPR
γ′ analog peptide #8 = experiment: SPR
[11] = molecular target: γ′ analog peptide #9 (Asp426Asn); experiment: SPR
[12] = molecular target: wild-type γ′ peptide (fibrinogen γ′ chain 410-427, both tyrosines phosphorylated); experiment: SPR; remark: listed apart in the source

With CC(C)C[C@H](NC(=O)[C@H](CC(=O)O)NC(=O)[C@H](CC(=O)O)NC(=O)[C@H](CCC(=O)O)NC(=O)[C@@H]1CCCN1C(=O)[C@H](Cc1ccc(OP(=O)(O)O)cc1)NC(=O)[C@H](CC(C)C)NC(=O)[C@H](CO)NC(=O)[C@H](CC(=O)O)NC(=O)[C@H](Cc1ccc(OP(=O)(O)O)cc1)NC(=O)[C@H](CCC(=O)O)NC(=O)[C@@H](NC(=O)[C@H](CCC(=O)O)NC(=O)[C@H](C)NC(=O)[C@@H]1CCCN1C(=O)[C@H](Cc1c[nH]cn1)NC(=O)[C@H](CCC(=O)O)NC(=O)[C@@H]1CCCN1)[C@@H](C)O)C(=O)O [Wild-type] (H-PEHPAETE[pY]DSL[pY]PEDDL-OH) the Kd ([1]; Kd (mean ± standard error of the mean), [NaCl] 150 mM, 25°C) was 0.488 ± 0.042 µM.

In the case of FPRck-inhibited thrombin (enzyme), the Kd [2] is reported as 6.05 µM, the Kd [3] is reported as 18.6 µM and the Kd [4] is reported as 120 µM. For the same compound, the Kd [5] was 0.44 µM, the Kd [6] was 1.97 µM and the Kd [7] was 3.19 µM. It also gave a Kd (γ′ analog peptide #1) of 0.441 µM, a Kd (γ′ analog peptide #2) of 0.485 µM and a Kd (γ′ analog peptide #3) of 0.541 µM. It also gave a Kd [8] of 0.583 µM, a Kd [9] of 0.705 µM and a Kd [10] of 0.702 µM. For the same compound, the Kd (γ′ analog peptide #7) was 0.582 µM, the Kd (γ′ analog peptide #8) was 0.608 µM and the Kd [11] was 0.465 µM. For the same compound, the Kd [12] was 0.488 µM.

For PEHPAETE YNSL YPEDDL [#10], the “measurable binding to thrombin (in words)” value [1] was “complete absence of measurable binding”.

With PQHPAQTQpYDSLpYPQNNL [#11] the “measurable binding to thrombin (in words)” value [1] was “no measurable interaction with thrombin”.
